RGS4 block: inhibitors of human RGS4. P49798. HEK293 M3R/RGS4 inducible, Fluo-4 calcium flux; stronger effect = higher value; triggered by carbachol at its EC20. B-score at 10 µM. 310,000 tested, 0.45% active;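 active = B-score, a plate-corrected calcium signal, over three deviations above library mean, with baseline fluorescence within five deviations of library mean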;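 also: RGS4 expression induced by doxycycline in cells with stable M3 receptor; B-score is computed from the integrated fluorescence ratio over baseline after carbachol; higher B-score means a larger calcium signal and so more RGS4 inhibition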
Target sequence (P49798 whole entry, looked up): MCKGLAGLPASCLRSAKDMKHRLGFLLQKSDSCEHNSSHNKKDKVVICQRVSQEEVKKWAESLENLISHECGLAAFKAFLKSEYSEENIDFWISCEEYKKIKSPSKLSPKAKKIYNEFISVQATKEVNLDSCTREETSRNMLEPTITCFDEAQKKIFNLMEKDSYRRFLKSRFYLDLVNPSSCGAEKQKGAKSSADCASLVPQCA
MrgX1 ag: agonists of human MrgX1 receptor; Q96LB2; MrgX1-HEK293 cells, Fluo-4 calcium fluorescence, agonist mode; stronger effect = higher value; B-score at 10 µM; 310,000 tested, 0.44% active; AID 588627;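 active = calcium response B-score plate-corrected fluorescence ratio at least 3 library SD, with starting fluorescence B-score inside 5 SD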
Target sequence (Q96LB2 whole entry, looked up): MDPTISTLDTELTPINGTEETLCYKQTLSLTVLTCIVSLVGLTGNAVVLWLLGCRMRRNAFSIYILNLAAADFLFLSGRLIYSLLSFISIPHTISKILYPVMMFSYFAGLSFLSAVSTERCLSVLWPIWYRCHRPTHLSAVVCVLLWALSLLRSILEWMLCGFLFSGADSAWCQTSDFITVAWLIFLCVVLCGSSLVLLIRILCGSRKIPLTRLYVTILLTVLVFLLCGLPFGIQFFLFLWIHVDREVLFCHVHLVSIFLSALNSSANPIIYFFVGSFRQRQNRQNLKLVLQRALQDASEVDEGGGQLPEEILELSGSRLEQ
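Material: MrgX1-expressing HEK293 cells / Dosing: compound as first of three additions / Incubation: overnight seeding, then 1 h dark dye loading / Signal: Fluo-4 NW calcium fluorescence / Evaluation: B-scored fluorescence response ratio / Benchmarks: positive and negative control wells on each plate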
MrgX1 antagonist: antagonists of human MrgX1 receptor; MRGX1-HEK293 calcium flux, Fluo-4, BAM8-22 antagonism; stronger effect = lower value; Q96LB2; AID 588676; 310,000 tested, 1.3% active; B-score at 10 µM;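 active = calcium-response B-score plate-corrected more than 3 library SD below zero, starting fluorescence within 5 deviations, no agonist response on first addition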;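 also: peak minus trough fluorescence over baseline after final BAM8-22 challenge near maximal dose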
MrgX1 allo act: human MrgX1 positive allosteric modulation, primary screen; Q96LB2; MrgX1-HEK293, Fluo-4 calcium flux, FDSS; stronger effect = higher value; B-score at 10 µM; 310,000 tested, 0.63% active;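 active = plate-corrected calcium response at least 3 library SD above typical, normal starting fluorescence, not activating the receptor alone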;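 also: compound read alongside a low EC10 to EC30 dose of BAM8-22 agonist; peak minus trough fluorescence over baseline measured at the second addition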
RGS4 pot: RGS4 potentiation or activation; HEK293 M3R/inducible RGS4, carbachol calcium flux Fluo4; stronger effect = lower value; B-score at 10 µM; AID 463111; 310,000 tested, 0.92% active;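 active = B-score of the integrated calcium signal more than 4 SD below the library mean, with starting fluorescence not abnormally high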;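 also: negative B-score means reduced calcium response which marks RGS4 activation or potentiation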
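Reagent: ECmax carbachol challenge; Test system: M3R-expressing HEK293 line, RGS4 induced by doxycycline; Schedule: overnight RGS4 induction, 30 min dye load 37 °C, 20 min compound RT; Detection: calcium dye Fluo4 fluorescence; Read-out: Agonist-evoked peak-minus-minimum fluorescence over baseline, integrated ratio, B score.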
RGS4 inh valid: validation of RGS4 inhibitors. shares compounds with RGS4 block. 1,700 tested, 65% active. HEK293 M3R/RGS4, carbachol calcium Fluo-4 fluorescence; carbachol added at its EC20; 0 = buffer wells, 100 = carbachol control. calcium response, % at 10 µM;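 active = duplicate-averaged calcium response above the buffer-only control mean plus 5 SD of those controls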;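 also: integrated fluorescence ratio F max minus min over baseline F0; higher response in RGS4-induced cells means RGS4 inhibition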
M3R Ca ctr: checks RGS4 inhibitor effects in non-induced HEK293 M3R cells; shares compounds with RGS4 block; carbachol calcium Fluo-4; submaximal (EC20) carbachol stimulus; buffer wells 0%, carbachol control wells 100%; activity (percent), % at 10 µM; 1,900 tested, 20% active; AID 493000; call rule not given here;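 also: RGS4 induction absent so cells express M3R without RGS4; higher means more calcium signal and flags a non-specific hit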
RGS4 inh ctr2: second counter-screen for RGS4 inhibitors: non-induced cells without carbachol. shares compounds with RGS4 block. HEK293 M3R/RGS4 non-induced, Fluo-4 calcium, no carbachol; normalised: buffer wells 0%, carbachol wells 100%. calcium response (agonist-mode artifact), % at 10 µM. 1,900 tested, 22% active;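 active = duplicate-averaged calcium rise in uninduced cells above buffer wells' mean plus 5 SD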
Of the large screens only hits and unclear results are named; the others gave an inactive call (follow-up assays come after a bar, where shown). Most compounds without a hit are left out; they make up all but 3.5% or so of the library.

O=[N+]([O-])c1cc(Cl)c(O)c2ncccc12	RGS4 block 6.7 (no result: MrgX1 ag, MrgX1 antagonist, MrgX1 allo act) | RGS4 inh valid 12% | M3R Ca ctr inactive | RGS4 inh ctr2 inactive
O=C(N/N=C/c1ccc(-c2ccccc2[N+](=O)[O-])o1)[C@H]1C[C@@H]1c1ccccc1	none
O=C(CSc1nc2ccccc2[nH]1)N=Nc1c(O)[nH]c2ccccc12	RGS4 block 5 | RGS4 inh valid inactive | M3R Ca ctr inactive | RGS4 inh ctr2 inactive
CCOC(=O)N1CCN(Cc2cn[nH]c2-c2ccc(-c3ccccc3)cc2)CC1	RGS4 block 6.4 | RGS4 inh valid 5.5% | M3R Ca ctr inactive | RGS4 inh ctr2 inactive
CC(C)NC(=O)CN1C(=O)CSc2ccc(S(=O)(=O)N3CCCC3)cc21	none
CCOCCCNC(=O)CN1C(=O)COc2ccc(S(=O)(=O)N3CCOCC3)cc21	RGS4 block 27 | RGS4 inh valid 6.5% | M3R Ca ctr inactive | RGS4 inh ctr2 inactive
COc1ccc(/C=C2\C(=O)ON=C2c2ccccc2)cc1OC	none | M3R Ca ctr inactive | RGS4 inh ctr2 8.5%
C=CCNC(=O)NC(=O)COC(=O)c1nc2nccc(C)n2n1	RGS4 block 4.7 | RGS4 inh valid inactive | M3R Ca ctr inactive | RGS4 inh ctr2 inactive
CCOC(=O)C1CCN(Cc2nc3ccccc3c(=O)n2-c2ccc(OCC)cc2)CC1	RGS4 block 6.1 (no result: MrgX1 ag, MrgX1 antagonist, MrgX1 allo act) | RGS4 inh valid 6.5% | M3R Ca ctr inactive | RGS4 inh ctr2 inactive
O=C1NC(=S)N/C1=C/c1cccc2ccccc12	none
CCOc1ccc(C(=O)Nc2ncccc2Cl)cc1	none
COc1cccc(OC)c1NC(=O)c1nc2c(nnn2Cc2ccccc2Cl)c(=O)[nH]1	RGS4 block 5.5 | RGS4 inh valid 14% | M3R Ca ctr inactive | RGS4 inh ctr2 inactive
Cc1[nH]n(-c2c(Cl)cc(Cl)cc2Cl)c(=O)c1C=Nc1ccc(S(=O)(=O)N2CCOCC2)cc1	none | RGS4 inh valid inactive | M3R Ca ctr inactive | RGS4 inh ctr2 inactive
CCOC(=O)C1=C(CC)Nc2ccccc2N=C1NC(=O)CCNC(C)=O	none
N#C/C(=C(/O)C(Cl)c1ccccc1)c1nc2ccccc2s1 (stereo unspecified)	RGS4 block 5.1 | RGS4 inh valid 6.5% | M3R Ca ctr inactive | RGS4 inh ctr2 inactive
CC(C)c1cc(O)c(-c2ccccc2)c(=O)n1-c1ccc(Cl)cc1	none
CCc1cccc(CC)c1NC(=S)NCCc1c(C)[nH]c2ccccc12	RGS4 block 6.2 | RGS4 inh valid 22% | M3R Ca ctr inactive | RGS4 inh ctr2 inactive
O=C(C1CCC(Cn2c(=O)[nH]c3ccccc3c2=O)CC1)N1CCN(c2ccccc2)CC1 (stereo unspecified)	none | M3R Ca ctr inactive | RGS4 inh ctr2 inactive
COc1cccc(Cn2c(=O)c3[nH]cnc3n(-c3ccccc3C)c2=O)c1	none | M3R Ca ctr inactive | RGS4 inh ctr2 inactive
O=C1c2[nH]nc(-c3ccccc3O)c2C(c2ccc(F)cc2)N1Cc1ccco1 (stereo unspecified)	RGS4 block 9 | RGS4 inh valid 20% | M3R Ca ctr inactive | RGS4 inh ctr2 inactive
Oc1ccc(/C=N/Nc2ccc(C(F)(F)F)cn2)cc1	none | M3R Ca ctr inactive | RGS4 inh ctr2 inactive
CCC(C)(C)n1nnnc1C(c1ccc(C)cc1)N1CCC(C)CC1 (stereo unspecified)	none
Cc1ccc(OCCC(=O)OCC(=O)NC(=O)NC2CCCC2)cc1	none
CCN(c1ccc(OC)cc1)S(=O)(=O)c1cc(-c2cc(C)no2)ccc1C(C)C	none
CC(OC(=O)c1ccc(NS(=O)(=O)c2ccc3[nH]c(=O)[nH]c3c2)cc1)C(=O)Nc1ccc(Cl)cc1 (stereo unspecified)	none | RGS4 inh valid inactive | M3R Ca ctr inactive | RGS4 inh ctr2 inactive
CCOC(=O)Oc1ccc2oc(C)c(C(=O)OCCOC)c2c1	none
Cc1ccc(S(=O)(=O)/N=C2/NC(=O)/C(=C/c3ccncc3)S2)cc1	RGS4 block 4.9 | RGS4 inh valid 16% | M3R Ca ctr inactive | RGS4 inh ctr2 inactive
COc1ccccc1NC(=O)c1ccccc1C(=O)Nc1ccccc1OC	none
Cc1nn(C)c(C(=O)Nc2cccc(Nc3ccccc3)c2)c1[N+](=O)[O-]	none
COC(=O)C1=C(CS(=O)(=O)c2ccc(C)cc2)NC(=O)NC1c1ccc(OC)c(OC)c1 (stereo unspecified)	none | RGS4 inh valid inactive | M3R Ca ctr inactive | RGS4 inh ctr2 inactive
NNC(=O)C1=NOC(CNc2ncc(C(F)(F)F)cc2Cl)C1 (stereo unspecified)	none
CCOc1cc(/C=C2\C(=O)ON=C2c2ccccc2)ccc1OC	RGS4 block 25 | RGS4 inh valid 32% | M3R Ca ctr inactive | RGS4 inh ctr2 50%
CCOCCCNC(=O)CN1C(=O)COc2ccc(S(=O)(=O)N3CCCCCC3)cc21	none | RGS4 inh valid inactive | M3R Ca ctr inactive | RGS4 inh ctr2 inactive
CSc1ncc(CO)n1Cc1ccccc1	none
O=C(Nc1ccc2c(c1)OCCO2)c1ccccc1F	none
O=C(O)CCCN1C(=O)/C(=C\c2ccco2)SC1=S	none (no result: MrgX1 ag, MrgX1 antagonist, MrgX1 allo act)
CC1(C)Cc2c(C#N)c(N3CCCC3)nc(-c3ccco3)c2CO1	RGS4 block 8.53 | RGS4 inh valid 6.0% | M3R Ca ctr inactive | RGS4 inh ctr2 13.0%
COC(=O)c1ccc(NC(=S)Nc2ccc(O)cc2)cc1	none
COC(=O)c1ccc(C)c(NC(=O)c2ccc(CN3CCc4ccccc4C3)cc2)c1	none
CCOc1ccc(CNS(=O)(=O)c2c(C)nc3sccn3c2=O)cc1OC	none
O=C(c1ccc2c(=O)n3c(nc2c1)CCCCC3)N1CCN(c2ccccc2)CC1	none
CC1CN(c2ccc(NC(=S)NNCCC#N)cc2)CC(C)O1 (stereo unspecified)	none

Screens from PubChem BioAssay.
